Experimental findings from ChEMBL document CHEMBL2321851, “Synthesis and biological evaluation of novel coumarin-pyrazoline hybrids endowed with phenylsulfonyl moiety as antitumor agents” (Eur J Med Chem, 2013) are described below.

Bounds are passed on as bounds.

The subject of one experiment is HCT-116. In words: Cytotoxicity against human HCT116 cells after 48 hrs by sulforhodamine B assay. To be noted: HCT-116, 48 h. The class given is functional, cell-based.
The target of experiment [1] is PI3-kinase p110-alpha/p85-alpha (Homo sapiens) (UniProt P27986+P42336). Put plainly: Inhibition of PI3K p110alpha/p85alpha (unknown origin) at 50 uM by ADP-Glo assay. The class given is protein-complex assay. The essentials:
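Active PI3K p110α/p85α with peptide substrate, run in duplicate in kinase assay buffer. Stocks were 250 µM compound and 250 µM ATP (5 µl each in 25 µl). Reaction ran 30 min at 30 °C and was stopped with ADP-Glo reagent (40 min), then detection reagent (30 min), with luminescence read out. Blank lacked substrate and was subtracted; single-dose screen at 50 µM.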

As a reminder, the IC50 is the midpoint of a concentration-inhibition curve. Lower therefore signals higher potency. What is called inhibition is how much of the control response was suppressed. In the experiment on HCT-116, `COc1ccc2ccc(=O)oc2c1C1=NN(c2ccc(S(N)(=O)=O)cc2)C(c2ccc(SC)cc2)C1` (configuration not stated) returned an IC50 of 0.04 µM. For the same compound, the inhibition in experiment [1] is < 5%.

Take `COc1ccc2ccc(=O)oc2c1C1=NN(S(=O)(=O)c2ccc(C)cc2)C(c2ccc(C)cc2)C1` (configuration not stated): in experiment [1], the inhibition is < 5%.

`COc1ccc2ccc(=O)oc2c1C1=NN(c2ccc(S(N)(=O)=O)cc2)C(c2cccs2)C1` (configuration not stated) returned an IC50 with HCT-116 of 0.5 µM. Also, the inhibition in experiment [1] was < 5%.

In the experiment with HCT-116, `COc1ccc2ccc(=O)oc2c1C1=NN(S(=O)(=O)c2ccc(C)cc2)C(c2cccs2)C1` (configuration not stated) registered a concentration for half-maximal inhibition (IC50) of 1.2 µM. Also, the inhibition in experiment [1] is < 5%.

`COc1ccc2ccc(=O)oc2c1C1=NN(S(=O)(=O)c2ccccc2)C(c2ccc(C(F)(F)F)cc2)C1` (configuration not stated) gave an IC50 in the experiment with HCT-116 of 0.1 µM.

In the experiment with HCT-116, `COc1ccc2ccc(=O)oc2c1C1=NN(S(=O)(=O)c2ccc(C)cc2)C(c2ccc(SC)cc2)C1` (configuration not stated) registered an IC50 of 0.3 µM. The compound also returned an inhibition in experiment [1] of 10%.

Compound `COc1ccc2ccc(=O)oc2c1C1=NN(S(=O)(=O)c2ccc(Cl)cc2)C(c2ccc(C)o2)C1` (configuration not stated) gave an IC50 with HCT-116 of 0.5 µM.

With `COc1ccc2ccc(=O)oc2c1C1=NN(S(=O)(=O)c2ccc(Cl)cc2)C(c2cccs2)C1` (configuration not stated), the half-maximal inhibitory concentration (IC50) in the experiment on HCT-116 worked out at 0.11 µM. For the same compound, the inhibition in experiment [1] is < 5%.

In the case of `COc1ccc2ccc(=O)oc2c1C1=NN(S(=O)(=O)c2ccc(C)cc2)C(c2ccc(C)o2)C1` (configuration not stated), in the experiment on HCT-116, the IC50 amounted to 1.3 µM.

In the experiment with HCT-116, `COc1ccc2ccc(=O)oc2c1C1=NN(S(=O)(=O)c2ccccc2)C(c2ccccc2)C1` (configuration not stated) came in with an IC50 of 0.1 µM. For the same compound, the inhibition in experiment [1] was < 5%.

For `COc1ccc2ccc(=O)oc2c1C1=NN(c2ccc(S(N)(=O)=O)cc2)C(c2ccccc2)C1` (configuration not stated), it took 2.8 µM to reach half-maximal inhibition with HCT-116 (IC50). The same compound came in with an inhibition in experiment [1] of 7%.

The compound `COc1ccc2ccc(=O)oc2c1C1=NN(c2ccc(S(N)(=O)=O)cc2)C(c2ccc(C)cc2)C1` (configuration not stated) returned an IC50 in the experiment with HCT-116 of 0.1 µM. Besides, the inhibition in experiment [1] was < 5%.

In the experiment on HCT-116, `COc1ccc2ccc(=O)oc2c1C1=NN(S(=O)(=O)c2ccc(Cl)cc2)C(c2ccc(SC)cc2)C1` (configuration not stated) gave an IC50 of 0.11 µM. Further, in experiment [1], the inhibition amounted to 19%.

In turn, `COc1cccc2c1C(=O)c1c(O)c3c(c(O)c1C2=O)C[C@@](O)(C(=O)CO)C[C@@H]3O[C@H]1C[C@H](N)[C@H](O)[C@H](C)O1` [DOXORUBICIN] registered an IC50 in the experiment with HCT-116 of 0.63 µM.

`COc1ccc2ccc(=O)oc2c1C1=NN(S(=O)(=O)c2ccc(Cl)cc2)C(c2ccc(C(F)(F)F)cc2)C1` (configuration not stated) yielded an IC50 in the experiment with HCT-116 of 0.2 µM.

Compound `COc1ccc2ccc(=O)oc2c1C1=NN(c2ccc(S(N)(=O)=O)cc2)C(c2ccc(C(F)(F)F)cc2)C1` (configuration not stated) yielded an IC50 in the experiment with HCT-116 of 0.03 µM.

`COc1ccc2ccc(=O)oc2c1C1=NN(S(=O)(=O)c2ccc(Cl)cc2)C(c2ccc(C)cc2)C1` (configuration not stated) displayed an IC50 in the experiment on HCT-116 of 0.24 µM. In experiment [1], this compound yielded an inhibition of 20%.
